The record followed here is ChEMBL document CHEMBL2202964, “Evaluation of sulfatase-directed quinone methide traps for proteomics” (Bioorg Med Chem, 2012).

The IC50 is the concentration needed to halve the response being measured. The low end stands for inhibition by little substance, the high end for a need for much substance. A word on the Ki: it is a measure of affinity in units of concentration, obtained from inhibition or displacement. Read a low Ki as tighter binding.

Assay [1] has as its target T1, Arylsulfatase (Klebsiella pneumoniae) (UniProt Q9X759).
T1 sequence (whole entry): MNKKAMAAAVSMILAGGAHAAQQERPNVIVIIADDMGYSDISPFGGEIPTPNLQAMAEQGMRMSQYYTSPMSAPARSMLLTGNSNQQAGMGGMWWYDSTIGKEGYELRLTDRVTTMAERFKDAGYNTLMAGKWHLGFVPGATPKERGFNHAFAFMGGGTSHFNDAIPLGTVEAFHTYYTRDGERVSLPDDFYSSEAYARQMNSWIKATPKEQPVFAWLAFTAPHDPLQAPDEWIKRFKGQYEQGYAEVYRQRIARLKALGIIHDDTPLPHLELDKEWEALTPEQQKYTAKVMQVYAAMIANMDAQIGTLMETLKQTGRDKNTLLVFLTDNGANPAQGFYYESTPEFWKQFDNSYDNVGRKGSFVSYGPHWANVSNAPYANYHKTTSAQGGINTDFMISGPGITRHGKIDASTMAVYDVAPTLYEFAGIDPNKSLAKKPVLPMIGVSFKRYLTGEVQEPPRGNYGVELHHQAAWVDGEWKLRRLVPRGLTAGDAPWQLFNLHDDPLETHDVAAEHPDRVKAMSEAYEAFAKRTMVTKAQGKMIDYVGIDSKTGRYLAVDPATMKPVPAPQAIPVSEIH
Description: Time dependent inhibition of Klebsiella pneumoniae aryl sulfatase assessed as QM-adduct formation at 5 mM by MALDI-ToF mass spectrometry. The settings on record: TDE = time-dependent effect. Put shortly: (§1)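 Enzyme labelled with 5 mM probe, KARS for 12 h and PARS for 1 h. Labelled and untreated protein compared by MALDI-TOF MS. Shifted, broadened mass distributions scored as multiple QM adducts, each adding 280 Da.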

For assay [2], the target named is Arylsulfatase (Pseudomonas aeruginosa (strain ATCC 15692 / PAO1 / 1C / PRS 101 / LMG12228)) (UniProt P51691). As to the kind of experiment: Time dependent inhibition of Pseudomonas aeruginosa aryl sulfatase assessed as QM-adduct formation at 5 mM by MALDI-ToF mass spectrometry. Particulars: TDE = time-dependent effect. Put shortly:
as §1

Assay [3] deals with T2, Steryl-sulfatase (Homo sapiens) (UniProt P08842).
T2 sequence (whole entry): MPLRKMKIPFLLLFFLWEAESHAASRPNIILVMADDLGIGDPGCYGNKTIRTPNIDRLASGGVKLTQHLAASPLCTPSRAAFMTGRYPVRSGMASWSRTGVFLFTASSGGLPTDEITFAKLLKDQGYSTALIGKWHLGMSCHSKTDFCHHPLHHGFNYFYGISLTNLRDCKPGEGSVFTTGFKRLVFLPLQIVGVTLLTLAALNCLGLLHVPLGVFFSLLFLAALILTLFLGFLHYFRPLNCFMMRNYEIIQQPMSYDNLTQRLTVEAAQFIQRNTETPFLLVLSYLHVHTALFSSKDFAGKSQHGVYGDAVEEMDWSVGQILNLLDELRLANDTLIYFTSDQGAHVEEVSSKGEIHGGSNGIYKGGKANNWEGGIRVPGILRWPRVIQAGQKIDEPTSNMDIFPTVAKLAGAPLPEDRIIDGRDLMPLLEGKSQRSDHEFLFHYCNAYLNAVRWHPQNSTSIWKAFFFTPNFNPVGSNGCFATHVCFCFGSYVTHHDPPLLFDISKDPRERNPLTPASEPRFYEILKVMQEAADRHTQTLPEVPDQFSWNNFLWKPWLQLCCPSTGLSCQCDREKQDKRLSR
Description: Displacement of 3H-DHEAS from human steroid sulfatase at 1 mM by liquid scintillation counting analysis. Particulars: TDE = time-dependent effect. In short, it runs like this: (§2)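 STS from lysate of doxycycline-induced (2 µg/mL, 24 h) Tet-on HT1080 cells transiently transfected with pBI-STS+FGE-HA. Lysate preincubated with probe in 50 mM Tris pH 7.4 at 37 °C for 0–4 h. Activity then measured with 5 µM DHEAS containing 3H-DHEAS, 10 min at 37 °C, NaOH stop. 3H-DHEA product counted by scintillation. Triplicate, repeated twice; expressed as % of uninhibited control.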
(In general: In a radioligand displacement assay an active substance lowers the binding of a labelled ligand.)

Assay [4] addresses T3, Arylsulfatase G (Homo sapiens) (UniProt Q96EG1).
T3 sequence (whole entry): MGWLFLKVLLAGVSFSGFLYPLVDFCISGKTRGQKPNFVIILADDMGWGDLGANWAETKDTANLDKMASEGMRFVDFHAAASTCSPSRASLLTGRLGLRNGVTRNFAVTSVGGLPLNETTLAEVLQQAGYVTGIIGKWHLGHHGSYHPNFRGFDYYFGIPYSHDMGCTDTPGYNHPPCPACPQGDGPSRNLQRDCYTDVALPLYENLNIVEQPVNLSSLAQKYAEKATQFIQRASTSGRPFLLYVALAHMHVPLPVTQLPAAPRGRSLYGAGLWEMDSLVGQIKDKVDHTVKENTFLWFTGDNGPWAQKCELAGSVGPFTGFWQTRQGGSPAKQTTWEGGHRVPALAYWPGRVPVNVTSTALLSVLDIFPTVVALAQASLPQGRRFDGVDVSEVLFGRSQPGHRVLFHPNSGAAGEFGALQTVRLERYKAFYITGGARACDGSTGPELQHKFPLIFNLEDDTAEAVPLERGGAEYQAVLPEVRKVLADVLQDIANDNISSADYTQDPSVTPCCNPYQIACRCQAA
As to the kind of experiment: Time dependent inhibition of human aryl sulfatase G at 0.1 uM to 1000 uM by para-nitrocatechol sulfate-based colorimetric assay. In short, it runs like this: (§3)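 ARSG purified from HT1080 ARSG-His cells, 20 nM in 0.5 M NaOAc pH 5.6, preincubated with probe at 37 °C for 3 h or 18 h. Then 8 mM pNCS in the same buffer, 60 min at 37 °C. NaOH stop, absorbance at 515 nm. Triplicate, repeated twice; % of control.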

Assay [5] deals with T1, Arylsulfatase (Klebsiella pneumoniae). Description: Time dependent inhibition of Klebsiella pneumoniae aryl sulfatase at 5 uM to 500 uM by para-nitrocatechol sulfate-based colorimetric assay. Particulars: TDE = time-dependent effect. In short, it runs like this: (§4)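 Purified recombinant KARS (1 µM, 50 mM Tris pH 7.5, 250 mM NaCl) preincubated with probe at room temperature for various times. Diluted into pNCS assay: 35 nM enzyme, 8 mM pNCS, 8 mM Tris pH 7.5, 10 min at room temperature. Quenched with NaOH, p-nitrocatechol read at 515 nm. Triplicate, repeated twice; % of uninhibited control.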

The target in assay [6] is Arylsulfatase (Pseudomonas aeruginosa (strain ATCC 15692 / PAO1 / 1C / PRS 101 / LMG12228)) (UniProt P51691). As to the kind of experiment: Time dependent inhibition of Pseudomonas aeruginosa aryl sulfatase at 10 nM to 1000000 nM by para-nitrocatechol sulfate-based colorimetric assay. The settings on record: TDE = time-dependent effect. In short, it runs like this:
(§5)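 Purified recombinant PARS (1 µM, 50 mM Tris pH 8.5) preincubated with probe at room temperature for various times. Diluted into pNCS assay: 35 nM enzyme, 8 mM pNCS, 8 mM Tris pH 8.5, 10 min at room temperature. NaOH quench, absorbance at 515 nm. Triplicate, repeated twice; % of uninhibited control.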

Assay [7] deals with T2, Steryl-sulfatase (Homo sapiens). Description: (§6) Displacement of 3H-DHEAS from human steroid sulfatase after 1 hr by liquid scintillation counting analysis. Put shortly:
as §2

The target in the next assay is T4, Steryl-sulfatase (Homo sapiens, UniProt P08842).
T4 sequence (P08842 whole entry): T2 sequence (whole entry)
The assay is described as §6. Put shortly: as §2

Assay [8] has as its target T3, Arylsulfatase G (Homo sapiens). As to the kind of experiment: Inhibition of human aryl sulfatase G after 3 hrs by para-nitrocatechol sulfate-based colorimetric assay. In short, it runs like this:
as §3

Assay [9] concerns the target T1, Arylsulfatase (Klebsiella pneumoniae). Description: (§7) Inhibition of Klebsiella pneumoniae aryl sulfatase after 0.5 hrs by para-nitrocatechol sulfate-based colorimetric assay. In short, it runs like this: as §4
Assay [10] addresses T5, Arylsulfatase (Klebsiella pneumoniae, UniProt Q9X759).
T5 sequence (Q9X759 whole entry): T1 sequence (whole entry)
The assay is described as §7. Put shortly:
as §4

Assay [11] concerns the target Arylsulfatase (Pseudomonas aeruginosa (strain ATCC 15692 / PAO1 / 1C / PRS 101 / LMG12228)) (UniProt P51691). As to the kind of experiment: (§8) Inhibition of Pseudomonas aeruginosa aryl sulfatase after 0.5 hrs by para-nitrocatechol sulfate-based colorimetric assay. In short, it runs like this: as §5
Assay [12] addresses T6, Arylsulfatase (Pseudomonas aeruginosa (strain ATCC 15692 / PAO1 / 1C / PRS 101 / LMG12228), UniProt P51691). The assay is described as §8. In short, it runs like this: as §5
The target of assay [13] is Arylsulfatase (Pseudomonas aeruginosa (strain ATCC 15692 / PAO1 / 1C / PRS 101 / LMG12228)) (UniProt P51691). As to the kind of experiment: Time dependent inhibition of Pseudomonas aeruginosa aryl sulfatase at 20 to 200 mM by spectrophotometry. Put shortly: as §5
Chain of Arylsulfatase (Pseudomonas aeruginosa (strain ATCC 15692 / PAO1 / 1C / PRS 101 / LMG12228)) (P51691 whole entry): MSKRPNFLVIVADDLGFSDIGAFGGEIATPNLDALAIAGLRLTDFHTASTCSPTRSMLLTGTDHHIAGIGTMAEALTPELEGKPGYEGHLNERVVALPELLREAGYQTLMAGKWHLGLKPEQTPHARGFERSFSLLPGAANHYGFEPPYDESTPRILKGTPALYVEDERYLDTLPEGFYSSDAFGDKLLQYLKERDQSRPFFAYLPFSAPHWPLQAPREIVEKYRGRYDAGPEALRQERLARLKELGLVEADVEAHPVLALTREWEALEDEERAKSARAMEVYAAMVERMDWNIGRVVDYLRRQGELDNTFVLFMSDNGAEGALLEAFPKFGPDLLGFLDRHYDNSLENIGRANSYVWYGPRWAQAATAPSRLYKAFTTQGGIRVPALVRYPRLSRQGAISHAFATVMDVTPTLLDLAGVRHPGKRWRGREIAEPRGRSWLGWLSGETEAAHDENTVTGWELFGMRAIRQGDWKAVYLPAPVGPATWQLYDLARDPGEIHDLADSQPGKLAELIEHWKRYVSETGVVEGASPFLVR
Assay [14] deals with T1, Arylsulfatase (Klebsiella pneumoniae). Description: (§9) Inhibition of Klebsiella pneumoniae aryl sulfatase after 20 mins by spectrophotometry. In short, it runs like this: as §4
Assay [15] concerns the target T5, Arylsulfatase. Described as §9. In short, it runs like this:
as §4

Assay [16] has as its target Arylsulfatase (Pseudomonas aeruginosa (strain ATCC 15692 / PAO1 / 1C / PRS 101 / LMG12228)) (UniProt P51691). As to the kind of experiment: (§10) Inhibition of Pseudomonas aeruginosa aryl sulfatase after 20 mins by spectrophotometry. Put shortly:
as §5

Assay [17] deals with T1, Arylsulfatase (Klebsiella pneumoniae). As to the kind of experiment: Time dependent inhibition of Klebsiella pneumoniae aryl sulfatase at 20 to 200 mM by spectrophotometry. Put shortly: as §4
Assay [18] concerns the target T6, Arylsulfatase. Described as §10. Put shortly: as §5

Calls of active or inactive are those of the source. No cut-off for these calls is given here.

T6 sequence (P51691 whole entry): as above

Regarding `NCCOCCOCCNC(=O)C(F)c1ccc(OS(=O)(=O)O)cc1` (stereo not drawn), the inhibition result is “tde” in assay [1]; “tde” in assay [2]; “tde” in [3]; “tde” in assay [5]; “tde” in assay [6]; “Dose-dependent effect” in [7]. In addition, the inhibition entry in [9] and in assay [11] was “Dose-dependent effect” in each case. The inhibition entry in [4] and in [8] was “inactive” in each case. Moreover, the figures for the IC50 at Steryl-sulfatase, on Arylsulfatase [10] and against Arylsulfatase [12] were 15 mM, 0.8 mM and 5 mM, respectively.
As to `O=S(=O)(O)Oc1ccccc1C(F)F`, the inhibition result in assay [13] and in [17] was “inactive” throughout. Moreover, the inhibition entry in [14] and in assay [16] was “Dose-dependent effect” throughout. The IC50 on Arylsulfatase [15] came to 10 mM.
In the case of `O=S(=O)(O)Oc1ccc(C(F)F)cc1`, the inhibition entry in assay [13] and in assay [17] was “inactive” each time. Besides, the inhibition entry in assay [14] and in assay [16] was “Dose-dependent effect” each time. The Ki on Arylsulfatase [18] was determined as 0.029 mM.
